# Assay outcomes deposited in PubChem by several laboratories.
# An excerpt weighted towards active compounds, which were near 2% of everything screened.
# FLuc inhib CS = inhibits firefly luciferase, flagging false hits in luciferase inhibition screens; P08659; ATPLite firefly luciferase biochemical luminescence, 10 min; inhibition, % at 10 µM; 200,000 tested, 1.5% active; AID 1006;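 active means inhibition above about 50% when tested at 10 µM, limit read from the data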
# Target sequence (P08659 whole entry, looked up): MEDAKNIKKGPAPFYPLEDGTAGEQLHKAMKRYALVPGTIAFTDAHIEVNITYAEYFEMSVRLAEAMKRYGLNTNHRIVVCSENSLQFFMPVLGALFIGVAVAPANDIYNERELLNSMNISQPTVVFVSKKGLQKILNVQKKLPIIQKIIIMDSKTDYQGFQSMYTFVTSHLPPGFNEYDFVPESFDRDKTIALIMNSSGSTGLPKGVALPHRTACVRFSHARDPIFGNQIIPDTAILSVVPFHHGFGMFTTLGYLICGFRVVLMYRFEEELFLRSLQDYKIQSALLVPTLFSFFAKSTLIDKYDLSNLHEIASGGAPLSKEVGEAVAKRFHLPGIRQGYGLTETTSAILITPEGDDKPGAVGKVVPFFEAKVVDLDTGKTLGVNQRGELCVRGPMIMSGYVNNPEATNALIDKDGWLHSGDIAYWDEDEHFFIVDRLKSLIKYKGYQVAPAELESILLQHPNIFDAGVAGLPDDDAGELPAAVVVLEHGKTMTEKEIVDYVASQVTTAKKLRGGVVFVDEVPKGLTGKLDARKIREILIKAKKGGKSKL
# TRAIL sens C8 = sensitizes caspase-8 expressing cells to TRAIL; inhibition (viability loss, TRAIL sensitization), % at 10 µM; 360,000 tested, 1% active; NB7+C8 cells + TRAIL, ATPlite viability luminescence; AID 624354;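 active means compounds causing at least 50% loss of cell viability in the single-dose screen, relative to plate controls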
# HSP90 refold inh = blocks HSP90-mediated luciferase refolding in reticulocyte lysate. 290,000 tested, 0.91% active. Rabbit reticulocyte lysate, luciferase refolding luminescence, 3 h. inhibition, % at 5.6 µM;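 active means inhibition above the screen-wide mean plus 3 SD, computed separately per campaign, cut at about 16% in these data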;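 further: 0% = DMSO wells and 100% = 60 µM geldanamycin wells; inhibitors lower the luminescence because luciferase stays unfolded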
# PPC-1+TRAIL kill = PPC-1 cancer cell killing with TRAIL present; cell killing (% activity), % at 4 µM or 5 µM; PPC-1 cells + TRAIL, ATPLite viability luminescence; 220,000 tested, 0.41% active; AID 1443;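 active means cell killing above 50% in the first pass at 4 µM, then a duplicate retest at 5 µM averaging 50% or more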;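 further: plate controls were cells with TRAIL plus DMSO for no effect and medium-only wells lacking cells for full effect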
# FLuc act counter = affects firefly luciferase, flagging false hits in luciferase stimulation screens. 200,000 tested, under 10 active. activation factor at 10 µM. P08659. ATPlite luciferase biochemical, luminescence, 10 min; 0 = ATP-free wells, 1 = DMSO control;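 active means luciferase activation factor, scaled between plate controls, of at least 2 with compound at 10 µM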
#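 System: luciferase plus luciferin reagent, cell-free; medium: PBS as buffer for the ATP substrate; dosing: test compounds dosed from 2 mM stocks in 100% DMSO; timing: 10 min post-reagent at room temperature; measured by: luminescence measurement of luciferase light output; evaluation: luciferase activation, seen as luminescence increase over controls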
# Starred values were filed as active, the others as inactive; nt = no result shown; ! = not active in a repeat.
SMILES,FLuc inhib CS,TRAIL sens C8,HSP90 refold inh,PPC-1+TRAIL kill,FLuc act counter
CC(C)c1ccc(/C=C/c2ccc(=O)n(C)n2)cc1,83.4*,62.3*,-4.1,38.6,0.2
Oc1cccc(C=NN=C2c3ccccc3-c3ccccc32)c1,nt,1.0,nt,nt,nt
N/C(=N\OC(=O)c1cc(Cl)ccc1Cl)c1cccnc1,15.8,6.0,6.3,2.0,0.8
CCn1nc(C)c(/C=N/NC(=O)c2c[nH]c3ccccc23)c1C,58.9*,17.2,4.3,14.2,0.4
COc1cccc(N2CCN(c3ncnc4c3cnn4-c3ccc(C)cc3C)CC2)c1,-3.6,92.8*,-2.0,20.6,1
CCOc1ccc2nc(NC(=O)Nc3ccccc3)sc2c1,13.3,16.3,2.5,-5.3,0.9
Cc1cccc(C)c1NS(=O)(=O)c1ccc(OCCNS(C)(=O)=O)cc1,81.2*,1.4,-0.3,8.4,0.2
CCN1CCN(Cc2ccc(NC(=O)c3ccc(C)c(/C=C/c4cnc(Nc5cc(N6CCNCC6)nc(C)n5)cn4)c3)cc2C(F)(F)F)CC1,nt,63.1*!,-4.6,nt,nt
N#C/C(=N\Nc1ccccc1[N+](=O)[O-])C(=N)N1CCCCC1,82.2*,43.6,7.4,36.6,0.2
Cc1cccc(Nc2nnc(SCC(=O)Nc3ccc(C(=O)O)cc3)s2)c1,67.5*,40.4,3.8,22.8,0.3
COc1ccc(NC(=O)N(C)C[C@H]2OCCCC[C@@H](C)Oc3ccc(NC(=O)c4ccccc4)cc3C(=O)N([C@H](C)CO)C[C@@H]2C)cc1,nt,-8.9,nt,nt,nt
COc1ccccc1/C=N/OC(=O)c1ccc(C)cc1,71.2*,-14.9,-0.5,6.7,0.3
NC(Cc1ccc(F)cc1)c1csc(Nc2ccc(C(F)(F)F)cn2)n1 (stereo not drawn),nt,21.9,nt,nt,nt
Cc1cc(C(=O)O/N=C(\N)c2ccc(C(C)(C)C)cc2)no1,nt,7.9,-4.8,11.8,nt
O=C(CN1CCCCC1)NC(=O)NC1CCCC1,-0.4,-3.1,-0.8,25.8,1
CCOc1ccc(NC(=O)c2cccc(NC(=O)c3ccccc3)c2)cc1,nt,14.2,2.7,nt,nt
CCC(CO)Nc1ncnc2c1cnn2-c1ccc(Cl)cc1 (stereo not drawn),34.4,30.0,26.7*,26.5,0.7
COc1ccccc1NC(=O)c1cc(C(=O)Nc2ccccc2OC)n(C)n1,nt,-35.7,nt,nt,nt
CCOC(=O)Cc1csc(NC(=O)/C=C/c2ccco2)n1,nt,22.7,2.5,15.9,nt
O=C(NCCc1ccccn1)c1ccc(OC(F)F)cc1,65.2*,36.5,9.6,32.0,0.3
COc1ccc2oc(C(=O)Nc3nc(C)cs3)c(C)c2c1,nt,59.9*,nt,nt,nt
COc1cccc(-c2cc(=O)[nH][nH]2)c1,1.5,-1.3,15.0,35.8,1
O=C(COc1ccc(Cl)cc1Cl)Nc1cccnc1,58.2*,32.5,1.6,15.8,0.4
CCN1CCN(Cc2ccc(NC(=O)c3ccc(C)c(NC(=O)c4c[nH]c5cc(C(F)(F)F)ccc5c4=O)c3)cc2C(F)(F)F)CC1,nt,94.8*,nt,26.9,nt
CN(CCO)c1cccc2c1S(=O)(=O)N[C@@H](Cc1ccccc1)CO2,nt,4.4,nt,nt,nt
SMILES,FLuc inhib CS,TRAIL sens C8,HSP90 refold inh,PPC-1+TRAIL kill,FLuc act counter
CC(=O)Nc1cccc(-c2csc(Nc3cc(C)ccn3)n2)c1,30.7,-21.4,2.8,0.1,0.7
CCCCC(=O)Nc1ccccc1C(=O)OCC(=O)c1ccc2c(c1)OCCO2,65.7*,9.6,-2.8,24.7,0.3
CCN1CCN(c2ccc(S(=O)(=O)N3CCCCC3)cc2NC(=O)/C=C/c2ccc(OC(F)F)cc2)CC1,nt,56.4*,nt,nt,nt
Cc1ccc2nc(CCCc3nc4ccc(C)cc4[nH]3)[nH]c2c1,nt,8.0,1.3,nt,nt
CCOC(=O)C1=CCN(S(=O)(=O)c2ccccc2C)C1c1ccc(Cl)cc1 (stereo not drawn),nt,59.4*,nt,nt,nt
C/C(=N\Nc1cccc2cccnc12)c1ccc(N)cc1,11.2,2.2,2.3,15.6,0.9
O=C1C=C(N2CCOCC2)c2ccccc2C1=O,nt,93.1*,10.9,nt,nt
Cc1ccn2c(=O)nc(SCC(=O)c3ccc(Cl)cc3)nc2c1,nt,10.5,nt,nt,nt
Cn1c(=O)[nH]c(=O)c2c1nc(Br)n2CC(O)COc1ccccc1 (stereo not drawn),-1.3,4.8,1.0,29.0,1
CCCCn1c(C)nc2cc(S(=O)(=O)N3CCOCC3)ccc21,nt,-1.8,nt,nt,nt
O=C(NN=C1C2CC3CC(C2)CC1C3)c1ccncc1,-3.3,-6.1,0.6,10.9,1
C=CCn1c(C)cc(C(=O)COC(=O)c2n[nH]c(=O)c3ccccc23)c1C,nt,68.7*,nt,nt,nt
CCOc1ccc(CCNC(=O)C2CCCN(S(=O)(=O)N3CCCCC3)C2)cc1OCC (stereo not drawn),nt,-3.2,nt,nt,nt
COc1ccc(-c2ccc3c(c2)S(=O)(=O)c2cccc(C(=O)NCCOc4ccccc4Cl)c2C3=O)cc1OC,nt,76.2*,nt,nt,nt
Cc1cccc(-n2c(C)cc(C)c(C#N)c2=O)c1,-10.0,-6.6,-2.8,-9.2,1.1
OC(COCC1COc2ccccc2O1)CN1CCN(c2ccccn2)CC1 (stereo not drawn),-5.8,-3.7,19.1*,5.1,1.1
N/C(=N\OC(=O)CCC1CCCCC1)c1cccnc1,62.8*,-0.9,-0.6,0.6,0.4
O=C(Nc1cc(S(=O)(=O)N2CCOCC2)ccc1N1CCOCC1)c1ccccc1[N+](=O)[O-],nt,-5.3,nt,nt,nt
Cc1onc(-c2c(F)cccc2Cl)c1C(=O)Nc1nc2ccccc2[nH]1,2.3,49.5*,-6.4,-10.6,1
CN(C)c1ccc(NC(=O)c2sc(SCC(=O)Nc3nccs3)nc2N)cc1,54.7*,23.0,-2.1,22.7,0.5
O=C(NC(c1cccnc1)c1ccc2c(c1)OCO2)C1CCN(CCOc2ccc(Cl)cc2Cl)CC1 (stereo not drawn),nt,-9.5,nt,nt,nt
COc1ccc(-n2nc(C(=O)NCC(=O)N3CCN(c4ccccn4)CC3)c3ccccc3c2=O)cc1,67.7*,29.4,6.5,43.6,0.3
Cc1cc(C)c(C#N)c(SCc2cn3ccccc3n2)n1,4.1,0.7,5.1,68.5*,1
CCCC1=Nc2cc(C(=O)N3CCC(C(=O)OCC)CC3)ccc2Sc2ccccc21,nt,-2.1,2.4,nt,nt
CC(C)C(=O)Nc1cccc(-c2cn3ccccc3n2)c1,30.6,-4.3,16.2*,-5.0,0.7
SMILES,FLuc inhib CS,TRAIL sens C8,HSP90 refold inh,PPC-1+TRAIL kill,FLuc act counter
O=C(c1ccc(-c2nc3ccccc3s2)o1)N1CCN(c2ccccc2O)CC1,nt,21.9,3.9,nt,nt
CCc1ccccc1NC(=O)CNC(=O)CCNC(=O)Nc1ccccc1,nt,-6.1,nt,nt,nt
Cc1ccc(C=Nc2ccccc2C(N)=O)o1,53.9*,-5.2,0.8,35.3,0.5
O=C(O)c1cc(N2CCOCC2)nc2ccccc12,nt,5.7,2.3,nt,nt
COC(=O)Cc1ccc(NC(=S)N2CCCC(CO)C2)cc1 (stereo not drawn),93.2*,75.2*,4.4,63.0*,0.1
CCOc1cc(/C=N/N=C(N)N)ccc1OCc1ccc(Cl)cc1,-3.4,86.6*,-0.5,50.2*,1
O=C(COC(=O)C1CC2C=CC1C2)Nc1ccc([N+](=O)[O-])cc1 (stereo not drawn),nt,-15.0,nt,nt,nt
